Results from paper PMC6679720 (Pharmacological research, 2019).
Read-outs that look alike come from different tables or passages of the source.

Tests used:
[1] = cited from earlier work
Plasma Oxt = format: in vivo, mice; settings: for half-life: male, mouse; for time of return of plasma Oxt concentration to baseline / half-life / AUCG / AUCI / Cmax: plasma; for AUCG / AUCI / Cmax: nasal 12 μg, ELISA, mean ± s.e.m.
Procedure, shortened: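 Male Oxt KO and wildtype C57BL/6J mice received Oxt (12 µg total) nasally (2 × 6 μl saline pipetted bilaterally on the rhinarium) or i.p. (0.1 ml saline). Blood was drawn through a jugular catheter every 30 min for 2 h and double-centrifuged (6000 rpm, 15 min, 4°C). Plasma plus an equal volume of 0.1% TFA was extracted on C18 Sep-Pak columns and assayed by Oxt ELISA. Cmax, T1/2, AUCG (pg*30 min/sample) and AUCI were calculated.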

[2] = cited from earlier work; remark: listed apart in the source
[3] = format: in vivo, mice; settings: for Cmax in amygdala ECF adjusted for recovery rate: adjusted for recovery rate (4.58%)
Procedure, shortened: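 Male Oxt KO and wildtype C57BL/6J mice, housed singly. The day before, mice were anaesthetised with tribromoethanol and fitted with a jugular catheter and two linear microdialysis probes (18 kDa cut-off) in amygdala and hippocampus. Oxt (12 µg total) was given nasally (2 × 6 μl saline on the rhinarium) or i.p. in 0.1 ml saline. Dialysates were taken every 30 min for 2 h, vacuum-dried without heat, stored at -80°C, and measured unextracted by RIA.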

[4] = wildtype C57BL/6J male mice, N = 8
[5] = mice and rats, nonhuman primates, humans

## CC[C@H](C)[C@@H]1NC(=O)[C@H](Cc2ccc(O)cc2)NC(=O)[C@@H](N)CSSC[C@@H](C(=O)N2CCC[C@H]2C(=O)N[C@@H](CC(C)C)C(=O)NCC(N)=O)NC(=O)[C@H](CC(N)=O)NC(=O)[C@H](CCC(N)=O)NC1=O [Oxt, oxytocin]
[1]; intravenous injection
  share of the total Oxt that reaches the CNS: 2×10^−6
[1]; nasal administration
  share of the total Oxt that reaches the CNS: 5×10^−6
Plasma Oxt; Oxt KO mice, intraperitoneal injection
  time of return of plasma Oxt concentration to baseline: exceeding 120 minutes
Plasma Oxt; Oxt KO mice, nasal administration
  time of return of plasma Oxt concentration to baseline: 90 to 120 min
Plasma Oxt; C57BL/6J (wildtype), inhaled or intranasal, 12 ug
  half-life: 25.8 ± 6 min
Plasma Oxt; C57BL/6J, ip, 12 μg
  half-life: 32 ± 9.1 min
Plasma Oxt; Oxt KO, ip, 12 μg
  half-life: 34.5 ± 8.9 min
Plasma Oxt; Oxt KO male mice, N = 7
  AUCG: 7920 ± 1280b pg*30 min/sample
  AUCI: 6120± 1280 pg*30 min/sample
  Cmax: 131 ± 29 pg/sample
Plasma Oxt; [4]
  AUCG: 23,600 ± 4880a pg*30 min/sample
  AUCI: 17,300 ± 5260 pg*30 min/sample
  Cmax: 398± 101 pg/sample
Plasma Oxt; nasal, Oxt KO mice, spiking in the first 30 minutes
  time for which Oxt was detected in circulation: 90 min
[2]; earlier studies
  persistence of the rise of plasma Oxt after nasal application: 75 to 90 min
  time of peak of plasma Oxt after nasal application: 15 to 30 min
[2]; [5]
  time of peak of Oxt in circulation after nasal application: 15 to 30 min
  time of return of Oxt in circulation to baseline after nasal application: 75 to 90 min
[2]; ref 22, 23, 28
  time of rise in CSF Oxt after nasal application: 15 to 30 min
[2]; ref 24
  time of rise in CSF Oxt after nasal application: 75 min
[2]; ref 26
  time of rise in CSF Oxt after nasal application: 60 min
[3]; Oxt KO mice, amygdala, intraperitoneal injection
  time of return of Oxt concentration to baseline: 60 to 90 min
[3]; after nasal administration, current study, 30-min sampling
  time at which Cmax of Oxt occurred: 30 to 60 min
[3]; intraperitoneal injection, wildtype mice, amygdala
  Cmax in amygdala ECF adjusted for recovery rate: 0.91 ± 0.27 ng/mL
[3]; nasal administration, wildtype mice, amygdala
  Cmax in amygdala ECF adjusted for recovery rate: 4.16 ± 1.00 ng/mL
[3]; nasal and intraperitoneal administration, wildtype mice
  time of peak concentration in brain ECF and plasma: 30 to 60 min
[3]; nasal, Oxt KO mice
  time for which Oxt remained detectable in amygdala and hippocampus: 90 min
